The nature of series [1]: folding enthalpy; higher = less favourable; fluorescence melt of hairpins on a sequencing array, two-state fit. The settings on record: sodium 0.088 M. A digest of the protocol: (§1)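 Bootstrapped two-state fits yielded melting temperature and folding enthalpy for library hairpins. Cy3 fluorescence, with annealed Cy3 and quencher oligos, was imaged on a sequenced MiSeq flow cell in 50 mM Na-HEPES pH 8.0, 25 mM NaCl in 2.5 °C steps up to 60 °C, and normalised to pre-quench Cy3 and to control constructs. Four replicates were combined by inverse variance, and fitted temperatures were raised by 9.35 °C to match UV melts.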

A short description of series [2]: melting temperature; fluorescence melt of hairpins on a sequencing array, two-state fit, raised by 9.35 °C to match UV melts. To be noted: sodium 0.088 M. A digest of the protocol: as §1

Turning to GGAAGTGGAAACACTTTC (.(((((....))))).), the folding enthalpy in series [1] is -26.6 kcal/mol. For the same sequence, in series [2], the Tm is 45.2 °C.
For GGAATAACGAAAGTTTCC (((..(((....)))))) the same measures were -14.8 kcal/mol and 32.5 °C.
With GGAATACCGAAAGGTTCC (((..(((....)))))), in series [1], the folding enthalpy is -16.1 kcal/mol. Besides, in series [2], the Tm was 36.4 °C.
Consider GGAATACGAAAGTAATCC (((.(((....))).))), for which, in series [1], the folding enthalpy was -28.8 kcal/mol. For the same sequence, in series [2], the Tm was 40.1 °C.
For GGAATAGCGAAAGCTTCC (((..(((....)))))) the same measures were -20.2 kcal/mol and 39.2 °C.
For GGAATAGGAAACTATTCC (((((((....))))))) the same measures were -41.4 kcal/mol and 52.7 °C.
Turning to GGAATAGGAAACTATTTC (.(((((....))))).), the folding enthalpy in series [1] is -29.1 kcal/mol. Moreover, the Tm in series [2] stood at 30.6 °C.
With GGAATCACGAAAGTGTCC (((..(((....)))))), in series [1], the folding enthalpy is -11.5 kcal/mol. Further, the Tm in series [2] is 30.5 °C.
For GGAATCGAAAGATCTTCC ((((((....)))..))) the same measures were -20.9 kcal/mol and 30.6 °C.
For GGAATCGAAAGATGCTCC ((((((....)))..))) the same measures were -10.7 kcal/mol and 28.9 °C.
Take GGAATCGAAAGATGGTCC ((((((....)))..))): the folding enthalpy in series [1] is -8.55 kcal/mol. For the same sequence, the Tm in series [2] is 25.8 °C.
On the same counts, the results for GGAATCGAAAGATGTTCC ((((((....)))..))) are -8.43 kcal/mol and 22.8 °C.
On the same counts, the results for GGAATGACGAAAGTCTCC (((..(((....)))))) are -13.3 kcal/mol and 28.8 °C.
On the same counts, the results for GGAATTGGAAACAGTTCC ((((.((....)).)))) are -27.3 kcal/mol and 42.9 °C.
On to GGACAACGAAAGTTCTCC (((.(((....))).))), for which the folding enthalpy in series [1] was -22.8 kcal/mol. Besides, in series [2], the Tm was 31.3 °C.
For GGACAAGGAAACTTGTTC (.(((((....))))).) the same measures were -25.9 kcal/mol and 43 °C.
For GGACACGAAAGTGACTCC ((((((....)))..))) the same measures were -14.2 kcal/mol and 40.6 °C.
On the same counts, the results for GGACACGAAAGTGGTTCC ((((((....)))..))) are -14.3 kcal/mol and 37.3 °C.
For the sequence GGACACGAAAGTGTATCC ((((((....)))..))), in series [1], the folding enthalpy is -10.9 kcal/mol. Moreover, the Tm in series [2] turned out to be 36.1 °C.
As for GGACACGAAAGTGTTCC ((((((....))).))), in series [1], the folding enthalpy is -17.5 kcal/mol. Moreover, the Tm in series [2] stood at 56 °C.
For GGACACGGAAACACGTCC ((((..(....)..)))) the same measures were -21.8 kcal/mol and 36.4 °C.
For GGACAGAAATGTCC (((((....))))) the same measures were -25.9 kcal/mol and 53.2 °C.
For GGACAGCCGAAAGGCTCC (((..(((....)))))) the same measures were -7.98 kcal/mol and 31.2 °C.
With GGACAGGAAACTGTCC ((((((....)))))), in series [1], the folding enthalpy is -43 kcal/mol. Besides, in series [2], the Tm turned out to be 62.8 °C.
On to GGACAGGGAAACCCGTCC ((((.((....)).)))), for which the folding enthalpy in series [1] is -34.1 kcal/mol. Besides, the Tm in series [2] was 50.8 °C.
For the sequence GGACAGGGAAACCTGTTC (.(((((....))))).), the folding enthalpy in series [1] was -22.9 kcal/mol. Besides, in series [2], the Tm was determined as 50 °C.
For GGACATACGAAAGTATCC (((..(((....)))))) the same measures were -10.9 kcal/mol and 26.8 °C.
For GGACATGCGAAAGCATCC (((..(((....)))))) the same measures were -10.8 kcal/mol and 28.6 °C.
On the same counts, the results for GGACCACGAAAGTGCTCC (((.(((....))).))) are -25.9 kcal/mol and 41.5 °C.
On to GGACCAGGAAACCAGTCC ((((..(....)..)))), for which the folding enthalpy in series [1] was -20.3 kcal/mol. Further, in series [2], the Tm stood at 33.9 °C.
For the sequence GGACCAGGAAACCGGTCC (((((.(....).))))), the folding enthalpy in series [1] was -35.3 kcal/mol. Further, the Tm in series [2] stood at 54.6 °C.
For the sequence GGACCAGGAAACTGGCCC ((.((((....)))).)), the folding enthalpy in series [1] was -35.4 kcal/mol. Moreover, in series [2], the Tm came out at 52.3 °C.
For GGACCAGGAAACTGGTCC (((((((....))))))) the same measures were -32.4 kcal/mol and 68.1 °C.
For GGACCCCGAAAGGGCTCC (((.(((....))).))) the same measures were -16.3 kcal/mol and 48.6 °C.
For GGACCCGAAAGGGCTCC ((((((....))).))), in series [1], the folding enthalpy is -23.1 kcal/mol. Besides, the Tm in series [2] worked out at 58.6 °C.
Regarding GGACCCGAAAGGGGGTCC ((((((....)))..))), the folding enthalpy in series [1] is -27.1 kcal/mol. In addition, the Tm in series [2] was 63.8 °C.
On to GGACCCGAAAGGGTGTCC ((((((....)))..))), for which the folding enthalpy in series [1] was -14 kcal/mol. Also, in series [2], the Tm was determined as 47.1 °C.
For GGACCCGAAAGGGTTTCC ((((((....)))..))) the same measures were -8.05 kcal/mol and 37.1 °C.
On the same counts, the results for GGACCCGGAAACGAGCCC ((.(.((....)).).)) are -16 kcal/mol and 30.2 °C.
On the same counts, the results for GGACCCGGAAACGAGTCC ((((.((....)).)))) are -32.4 kcal/mol and 49.3 °C.
Turning to GGACCGCGAAAGCGCTCC (((.(((....))).))), in series [1], the folding enthalpy is -16.2 kcal/mol. Besides, the Tm in series [2] turned out to be 46.8 °C.
On the same counts, the results for GGACCGCGAAAGCGTCC (((.(((....)))))) are -17.1 kcal/mol and 59.6 °C.
For GGACCGGGAAACCGGCCC ((.((((....)))).)) the same measures were -19.9 kcal/mol and 57.9 °C.
On the same counts, the results for GGACCTCGAAAGAGTCC (((.(((....)))))) are -32.7 kcal/mol and 49.8 °C.
Consider GGACCTGGAAACAGGCCC ((.((((....)))).)), for which the folding enthalpy in series [1] is -25.8 kcal/mol. Also, in series [2], the Tm worked out at 52.7 °C.
On the same counts, the results for GGACCTGGAAACAGGTCC (((((((....))))))) are -28.2 kcal/mol and 68.7 °C.
For GGACCTGGAAACAGGTTC (.(((((....))))).) the same measures were -27.5 kcal/mol and 52.7 °C.
For GGACCTGGAAACGGGTTC (.(((.(....).))).) the same measures were -26.6 kcal/mol and 38.6 °C.
For GGACGAGGAAACTCGTCC (((((((....))))))), the folding enthalpy in series [1] is -44.4 kcal/mol. The Tm in series [2] worked out at 68.8 °C.
For GGACGAGGAAACTCGTTC (.(((((....))))).) the same measures were -32.5 kcal/mol and 51.6 °C.
For GGACGAGGAAACTTGTCC ((((.((....)).)))) the same measures were -43.5 kcal/mol and 50.7 °C.
For GGACGCCGAAAGGCCTCC (((.(((....))).))) the same measures were -19.1 kcal/mol and 44.5 °C.
On to GGACGCGAAAGCGGTCC ((((((....))).))), for which the folding enthalpy in series [1] is -21.2 kcal/mol. The Tm in series [2] came to 68.8 °C.
For GGACGCGGAAACACGTCC (((((.(....).))))) the same measures were -38.9 kcal/mol and 54.8 °C.
Regarding GGACGGCGAAAGCCATCC (((.(((....))).))), the folding enthalpy in series [1] was -23.7 kcal/mol. For the same sequence, in series [2], the Tm came to 50 °C.

The values are drawn from the array DNA melting data of Ke et al. (doi:10.1101/2024.01.08.574731).
